Sampled rows, rich in hits. Any-hit rate of the full collection: about 2.6%.
HTRA1 inh – HTRA1 serine protease inhibitors, primary screen, biochemical, fluorescence polarization, HTS. Q92743. recombinant HTRA1, FP-rhodamine activity-based probe. inhibition, % at 5.96 µM. actives 0.5% (n = 340,000); in the data active means inhibition above about 36%;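 further: 0% = enzyme with DMSO and 100% = wells lacking enzyme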
SIAE primary – human SIAE inhibitors, primary screen, biochemical, fluorescence polarization, FP-Rh probe, 1536-well HTS; SIAE FP-Rh probe binding; AID 1053197, 2014; actives 0.69% (n = 370,000); inhibition, % at 9.66 µM; Sialate O-acetylesterase (Homo sapiens), Q9HAT2;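 active means inhibition above a cutoff: mean of compounds within the control limits plus 3 SD of those, cut at about 17% in these data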;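 further: 0% = plate median of compound wells and 100% = probe without SIAE protein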
mABHD4 FP – ABHD4 inhibitors, primary screen, biochemical, fluorescence polarization, mouse; (Lyso)-N-acylphosphatidylethanolamine lipase (Mus musculus), Q8VD66; purified mABHD4, FP-Rh probe fluorescence polarization; inhibition, % at 8.92 µM; actives 0.54% (n = 370,000);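 active means inhibition exceeding the mean over every tested compound plus 3 SD, cut at about 30% in these data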;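 further: 0% = plate median of compound wells and 100% = S159A mutant with DMSO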
Target sequence (Q8VD66 whole entry, looked up): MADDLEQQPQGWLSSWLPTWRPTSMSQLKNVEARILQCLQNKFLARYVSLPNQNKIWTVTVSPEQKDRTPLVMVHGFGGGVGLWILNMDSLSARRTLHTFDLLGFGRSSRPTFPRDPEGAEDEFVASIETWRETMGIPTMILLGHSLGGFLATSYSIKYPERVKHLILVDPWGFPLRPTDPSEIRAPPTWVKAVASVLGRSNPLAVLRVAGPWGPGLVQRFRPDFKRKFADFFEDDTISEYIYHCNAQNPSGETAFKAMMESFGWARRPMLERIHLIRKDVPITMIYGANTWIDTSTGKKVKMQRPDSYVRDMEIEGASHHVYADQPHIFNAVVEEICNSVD
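Doses – 8.92 µM, single dose · Material – wild-type mouse ABHD4 protein · Replication – single well per compound (singlicate) · Measure – percent inhibition of probe binding, normalized to plate controls · Schedule – 45 min compound pre-incubation plus 60 min probe step, 25 °C · Detection – fluorescence polarization with parallel and perpendicular emission, 525/598 nm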
TCR-CD3 inh – inhibitors of human TCR-CD3 interaction, primary screen, biochemical, fluorescence, TAMRA-labeled TCR probe; actives 0.37% (n = 360,000); T-cell receptor (TCR); inhibition, % at 9.4 µM; AID 651800, 2012; in the data active means inhibition above about 19%;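 further: recombinant mutant TCR 2C K166C tagged with TAMRA read by polarization; 0% = receptor in buffer alone and 100% = receptor with positive control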
PRMT1 inh – PRMT1 methyltransferase inhibitors, primary screen, biochemical, fluorescence polarization | recombinant PRMT1, activity-based probe fluorescence polarization | AID 652257, 2013 | actives 1.3% (n = 370,000) | inhibition, % at 2.79 µM;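 active means inhibition above about 21% made by adding two undisclosed values, limit read from the data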
PRMT1 confirm – PRMT1 methyltransferase inhibitors, confirmation, biochemical, fluorescence polarization, triplicate; actives 42% (n = 3,300); recombinant His-PRMT1, activity-based probe fluorescence polarization; shares compounds with PRMT1 inh; inhibition, % at 2.79 µM;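 active means mean inhibition across replicates above the hit cutoff derived for the earlier primary screen, cut at about 22% in these data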
Starred values were filed as active, the others as inactive; . = no result shown.

SMILES	HTRA1 inh	SIAE primary	mABHD4 FP	TCR-CD3 inh	PRMT1 inh	PRMT1 confirm
Cc1cc(N2CCN(CCO)CC2)n2nc(C)nc2n1	.	1	0	.	-4	.
C#CCN(CC=C)Cc1ccc(OC)cc1OC	.	-4	0	.	2	.
CC(C)C(=O)Nc1cccc(C(=O)Nc2nnc(C(C)C)s2)c1	3	-2	0	-6	1	.
COc1ccc(CNC2CC(=O)N(C)C2=O)cc1 (stereo not given)	4	1	6	-1	-2	.
Cc1ccc(NCc2ccccc2OCc2ccccc2F)cc1	-9	-2	0	-2	2	.
CC(C)CNc1ccc2c(c1)OC[C@H](C)NS2(=O)=O	.	-1	-4	5	0	.
CN(Cc1ccc(F)cc1)C(=O)c1cccc2c1C(=O)N(Cc1cccnc1)C2	.	5	2	.	2	.
Cc1ccccc1N/N=C/c1sc(=O)n(Cc2cccc(C(=O)O)c2)c1Cl	7	-15	11	3	75*	5
CC(=O)Nc1c(O)c2ccccc2[nH]c1=O	7	2	2	2	36*	13
CCOC(=O)C1=NOC(C(C)=O)(C(=O)NC2CCCC2)C1 (stereo not given)	.	-1	-5	.	0	.
CCCCN(C)C(=O)CN1C(=O)C2CCCCN2C(=O)c2ccccc21 (stereo not given)	.	0	-3	.	3	.
Cc1ccc(/C(C#N)=C\c2ccc(N3CCOCC3)o2)cc1	2	8	4	-10	27*	11
COc1ccccc1NS(=O)(=O)c1cc(NC(=S)NCCN2CCOCC2)ccc1N1CCOCC1	3	0	-3	4	36*	57*
Cc1[nH]cnc1/C=N\NC(=O)c1cccc(S(=O)(=O)N(C)C)c1	.	2	7	.	2	.
COc1ccc(/C=C/C(=O)NC(=S)NNC(=O)c2cnccn2)cc1	11	-3	17	7	6	.
O=C(O)/C=C/C(=O)c1ccc2c(c1)CCc1ccccc1-2	-15	-13	-2	-1	56*	72*
N#CC1=C2SCN(c3ccc(F)cc3)CN2C(=O)CC1c1cccc(F)c1 (stereo not given)	-1	7	12	0	27*	61*
Cc1ccc(C)c(S(=O)(=O)N2CCN(Cc3cc4c(cc3O)OCO4)CC2)c1	-5	11	-12	-6	45*	8
NS(=O)(=O)c1ccc(-c2ccc(/C=N/Nc3ccc(C(=O)O)cc3)o2)cc1	-3	-4	18	-8	7	.
CCc1ccc(CNc2ccc3c(c2)ncn3CC)cc1	5	4	10	4	3	.
O=C(NCc1ccc2c(c1)OCO2)c1nc(S(=O)(=O)Cc2ccccc2)ncc1Cl	3	-2	-6	3	25*	17
S=c1[nH]nc(COc2ccccc2)n1/N=C/C=C/c1ccco1	.	8	15	3	33*	1
O=C1OC(NC(=O)c2ccccc2)C(n2cc(CO)nn2)=C1Cl (stereo not given)	-1	-6	6	-1	65*	67*
Cc1ccc(NC(=O)CSc2sc3c(O)cc(=O)[nH]c3c2C#N)c(F)c1	-26	-30	-2	9	12	.
CCOc1cc(/C=C2\C(=O)N(Cc3ccco3)C(C)=C2C(=O)OC)ccc1O	4	3	13	15	46*	15
SMILES	HTRA1 inh	SIAE primary	mABHD4 FP	TCR-CD3 inh	PRMT1 inh	PRMT1 confirm
Cc1ccc[n+](-c2nc([O-])sc2C=O)c1	0	-7	0	7	58*	62*
C=CCOC(=O)N1CCN(C(=O)c2ccc3c(c2)nc(C)n3C2CCCC2)CC1	.	3	2	.	-7	.
CCCCCNC(=O)C(c1ccc(OC)cc1)n1c(=O)c(-c2ccco2)nc2ccccc21 (stereo not given)	.	-8	-10	-13	28*	14
CCN1CCN(C(=O)/C=C/c2ccc(C(C)C)cc2)CC1	-5	4	1	-3	1	.
Cc1ccc(-c2n[nH]c(=S)n2/N=C/c2cccs2)cc1	-5	1	1	-8	32*	8
Cc1nn(-c2ccccc2)c(Cl)c1/C=N/NC(=O)c1cccnc1	4	3	-1	2	-1	.
COc1ccccc1-c1ccc(/C=C2\C=CC(=O)O2)o1	.	0	12	-1	44*	3
CCOC(=O)c1c(C)oc2cc(Cl)c(O)c(CN(C)C)c12	3	-5	-4	-3	8	.
CCOC(=O)CSc1nnc(-c2cc(OC)c(OC)c(OC)c2)o1	0	-8	0	-2	2	.
O=C(Cc1ccc(Cl)c(Cl)c1)Nc1ccc(S(=O)(=O)Nc2ccon2)cc1	.	-10	-8	.	4	.
Cc1ccc(CN(Cc2cc3cc4c(cc3[nH]c2=O)OCCO4)Cc2nnnn2Cc2ccco2)cc1	1	6	7	3	43*	13
O=C(Sc1ccc(Cl)cc1)c1ccccn1	3	8	10	-5	47*	44*
COc1ccc(NS(=O)(=O)c2cccc(C(=O)NCc3ccccn3)c2)cc1	2	6	-4	-2	1	.
CCC(=S)/C=C1\Sc2ccccc2N1CCCS(=O)(=O)O	4	5	5	2	34*	4
C#CCNC(=O)C[C@H]1C[C@@]2(C(=O)OC)C(=C[C@H](COCc3ccccc3)O[C@@H]2C)N(Cc2ccccc2)C1=O	.	11	7	.	1	.
CCOC(=O)[C@@]12CCCC3=C1N(CCC3)C(=O)[C@H]2CC(=O)NCCc1ccccc1OC	.	-1	-10	.	0	.
CCN1/C(=C/c2ccc3cc(C)ccc3[n+]2C)Sc2ccc3sccc3c21	0	-66	-117	-5	-1	.
CCOC(=O)CC(=O)CSc1ncnc2c1nnn2-c1ccccc1	-2	1	13	-9	64*	92*
O[C@H](COc1cccc(C(F)(F)F)c1)CN1CCC(C(O)(c2ccccc2)c2ccccc2)CC1	.	-8	8	.	-1	.
Cc1ccc(CNC(=O)C2CCN(S(=O)(=O)c3cccs3)CC2)o1	1	2	4	-2	29*	4
